The values below come from PubChem BioAssay.

SMILES strings stand for the structures. Calls of active or inactive are those of the source.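 The calls were made as follows, unless noted: active = viability at or below 10% of carrier control in both of two separate runs; inconclusive = viability at or below 10% in only one of the two runs; inactive = the rest.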

A short description of assay [1]: Her2 expression decrease, cell viability multiplex – SKBR3 breast tumor cells, AlphaScreen, ATP viability, primary screen (AID 461;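 active = Her2 level under about 52% in both replicate screens, with viability over 70% of control, limit read from the data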;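 as to Her2 level: lower value means less Her2 protein in the cells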;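 as to viability: percent of carrier control wells set as 100% viability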). The following applies: SKBR3 Her2 protein level, 18-24 h, measured here: SKBR3 viability, ATP luminescence, at 10 µM. In general terms: Alpha assays give light when donor and acceptor beads are brought close together.
Assay [2] addresses Receptor tyrosine-protein kinase erbB-2 (Homo sapiens) (UniProt P04626). Described as above. Particulars: 18-24 h, at 10 µM, stronger effect = lower value.
Assay [3] is described as follows: reduced viability of SK-BR-3 breast cancer cells – cell-based, 24 h, human, pilot screen (AID 572).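 Also: compound exposure lasted between 18 and 24 h rather than exactly 24 h; 100% = carrier-treated control wells.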 The following applies: SK-BR-3 viability, CellTiter-Glo luminescence, at 10 µM, stronger effect = lower value. Background: In ATP-based viability assays light output follows the ATP content of the culture.
Assay [4] is described as follows: HUVEC growth inhibition – cell-based, human, primary screen (AID 575;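 active = viability at or below 30% in both replicate assays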;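 also: 100% = median of untreated cell wells with 0.1% DMSO on each plate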). Particulars: HUVEC proliferation, CellTiter-Glo luminescence, 72 h; at 10 µM; stronger effect = lower value. In short, it runs like this: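 Test system: primary human umbilical vein endothelial cells; medium: endothelial basal medium with 2% FBS plus growth supplements; dosing: 10 µM compound only; times: 72 h treatment at 37 °C; signal: CTG luminescence; read-out: % viability relative to median vehicle-well signal on each plate; control set: vehicle and MePR control wells; plate: 384-well, collagen-coated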

Assay [5] is described as follows: H69AR cell proliferation blockers – human, duplicate replicates, primary screen (AID 580;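 active = viability at or under a set limit in both replicates, limit being median viability minus 3 SD, cut at about 48% in these data, passing the limit was not always enough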;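 also: 100% = mean luminescence of untreated wells and 0% = no signal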). Particulars: H69AR lung tumor cells viability, ATP luminescence, 72 h; at 10 µM; stronger effect = lower value.
A short description of assay [6]: MRP1 drug-resistance reversers in H69AR cells – cell-based, doxorubicin co-treatment, pilot screen (AID 601;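 active = viability loss from added drug above about 55%, and viability with drug at most 40%, in both replicates, limit read from the data, passing the limit was not always enough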). The following applies: CellTiter-Glo, 72 h, at 10 µM; for differential viability (reversal): stronger effect = higher value.
Assay [7] in a line: yeast transport mutant growth inhibition pilot in 384-well plates, post-Golgi transport modulator project (AID 636; in the data active = inhibition above about 31%). The following applies: absorbance 615 nm, about 18 h, stronger effect = higher value.
A short description of assay [8]: growth suppression of yeast trafficking mutant, preliminary HTS, modulators of trafficking downstream of Golgi apparatus project, 1536-format plate, OD 615 nm (AID 637; in the data active = inhibition above about 30%). Particulars: yeast transport mutant growth, absorbance 615 nm, 18 h; stronger effect = higher value.
Where [9] appears, read: H69AR cells + 2 uM doxorubicin, measured here: viability with 2 uM doxorubicin, stronger effect = lower value.
Setting [10] is: H69AR cells, compound alone cytotoxicity.

What is called viability is a read-out of living cells in per cent, often relative to untreated cells. The term inhibition denotes the drop in the measured response relative to a control, in per cent.

Sequence of Receptor tyrosine-protein kinase erbB-2 (Homo sapiens) (P04626 whole entry, looked up): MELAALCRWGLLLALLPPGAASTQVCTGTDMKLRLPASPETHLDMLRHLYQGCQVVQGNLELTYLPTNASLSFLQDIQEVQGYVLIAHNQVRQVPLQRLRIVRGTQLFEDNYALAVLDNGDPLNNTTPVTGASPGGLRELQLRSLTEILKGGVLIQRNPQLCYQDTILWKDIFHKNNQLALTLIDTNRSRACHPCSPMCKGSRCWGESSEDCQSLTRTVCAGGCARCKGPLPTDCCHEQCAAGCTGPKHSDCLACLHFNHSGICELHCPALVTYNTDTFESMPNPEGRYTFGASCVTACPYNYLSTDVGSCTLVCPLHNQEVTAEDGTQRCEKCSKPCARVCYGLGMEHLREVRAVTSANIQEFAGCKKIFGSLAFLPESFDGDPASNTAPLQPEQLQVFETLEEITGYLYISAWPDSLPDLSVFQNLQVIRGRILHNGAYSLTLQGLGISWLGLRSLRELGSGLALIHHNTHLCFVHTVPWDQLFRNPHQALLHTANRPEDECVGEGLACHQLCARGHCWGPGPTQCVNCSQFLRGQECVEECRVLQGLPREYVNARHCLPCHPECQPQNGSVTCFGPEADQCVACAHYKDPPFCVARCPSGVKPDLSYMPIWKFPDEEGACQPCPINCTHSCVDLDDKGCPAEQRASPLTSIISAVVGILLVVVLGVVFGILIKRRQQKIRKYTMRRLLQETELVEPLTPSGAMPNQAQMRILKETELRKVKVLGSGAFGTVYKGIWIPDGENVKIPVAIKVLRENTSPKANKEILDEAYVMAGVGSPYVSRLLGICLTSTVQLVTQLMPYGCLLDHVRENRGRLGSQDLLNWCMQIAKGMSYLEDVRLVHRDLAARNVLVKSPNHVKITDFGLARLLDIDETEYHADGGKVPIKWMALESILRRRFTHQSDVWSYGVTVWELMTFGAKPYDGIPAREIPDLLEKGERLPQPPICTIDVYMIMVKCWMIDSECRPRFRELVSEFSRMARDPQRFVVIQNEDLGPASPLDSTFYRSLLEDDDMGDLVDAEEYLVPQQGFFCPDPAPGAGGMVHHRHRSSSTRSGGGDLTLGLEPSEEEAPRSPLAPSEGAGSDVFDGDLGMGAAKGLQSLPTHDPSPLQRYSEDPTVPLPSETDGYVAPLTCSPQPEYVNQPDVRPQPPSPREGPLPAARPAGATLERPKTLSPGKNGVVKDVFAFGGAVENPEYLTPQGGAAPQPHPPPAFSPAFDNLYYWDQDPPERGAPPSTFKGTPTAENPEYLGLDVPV

Turning to `Cc1ccccc1CN1CCNC1=O`, the viability in assay [1] was 114%; in assay [3] it was 114% (inactive); in assay [4] it was 88.3% (inactive); in assay [5], 90.8% (inactive); in assay [6] (setting [9]) it was 81.9%; in assay [6] (setting [10]) it was 90.8%. In addition, the Her2 level in assay [2] is 80% (inactive). In addition, in assay [6] (H69AR cells + 2 uM doxorubicin), the differential viability (reversal) is 8.97% (inactive). The values for the inhibition in assay [7] and in assay [8] were -3.16% (inactive) and 6.61% (inactive), respectively.

Take `Cc1cc(C(=O)NCCCc2ccccc2)no1`: the viability in assay [1] was 100%; in assay [3], 100% (inactive); in assay [4], 91.4% (inactive); in assay [5], 107% (inactive); in assay [6] (setting [9]), 88.7%; in assay [6] (setting [10]), 107%. The Her2 level in assay [2] is 86% (inactive). Besides, the differential viability (reversal) in assay [6] (H69AR cells + 2 uM doxorubicin) is 18.6% (inactive). Moreover, the results for the inhibition in assay [7] and in assay [8] were -5% (inactive) and -2.83% (inactive), respectively.

Consider `CCN(CCCNC(=O)CCNC(=O)Cn1ccc2ccccc2c1=O)c1ccccc1`, for which the viability is 97.5% in assay [1]; 97.5% (inactive) in assay [3]; 109% (inactive) in assay [4]; 98.3% (inactive) in assay [5]; 86.5% in assay [6] (setting [9]); 98.3% in assay [6] (setting [10]). Moreover, the Her2 level in assay [2] is 87.5% (inactive). For the same molecule, the differential viability (reversal) in assay [6] (H69AR cells + 2 uM doxorubicin) was 11.8% (inactive). The inhibition in assay [7] was -5.47% (inactive); in assay [8] it was -2.86% (inactive).

Take `CC1Cc2nc(SCC(=O)Nc3ccccc3F)n(C)c(=O)c2S1` (stereo not given): the viability in assay [1] was 104%; in assay [3], 104% (inactive); in assay [4], 92.4% (inactive); in assay [5], 93.5% (inactive); in assay [6] (setting [9]) it was 93.8%; in assay [6] (setting [10]), 93.5%. Also, the Her2 level in assay [2] is 89.5% (inactive). Further, the differential viability (reversal) in assay [6] (H69AR cells + 2 uM doxorubicin) was -0.345% (inactive). Further, the results for the inhibition in assay [7] and in assay [8] were -7.95% (inactive) and 4.29% (inactive), respectively.

As to `Cc1ccc(C(=O)N2CCN(C(=O)c3ccc(C)c(C)c3)C(C)C2)cc1C` (stereo not given), the viability in assay [1] was 84.5%; in assay [3], 84.5% (inactive); in assay [4] it was 97.5% (inactive); in assay [5], 82.2% (inactive); in assay [6] (setting [9]), 70%; in assay [6] (setting [10]), 82.2%. For the same molecule, the Her2 level in assay [2] was 81% (inactive). Besides, in assay [6] (H69AR cells + 2 uM doxorubicin), the differential viability (reversal) was 12.2% (inactive). In addition, the inhibition was -4.61% (inactive) in assay [7] and -1.67% (inactive) in assay [8].

Take `N#CC1=C(N)Oc2n[nH]c(-c3cccs3)c2C1c1cccs1` (stereo not given): the viability was 96.5% in assay [1]; 96.5% (inactive) in assay [3]; 81.4% (inactive) in assay [4]; 83.8% (inactive) in assay [5]; 86.3% in assay [6] (setting [9]); 83.8% in assay [6] (setting [10]). Moreover, the Her2 level in assay [2] is 79.5% (inactive). Further, in assay [6] (H69AR cells + 2 uM doxorubicin), the differential viability (reversal) was -2.47% (inactive). Further, the results for the inhibition in assay [7] and in assay [8] were -3.73% (inactive) and -1.31% (inactive), respectively.

With `CN(C)c1nc(Nc2ccc(Cl)cc2)nc(OCC#N)n1`, the viability in assay [1] was 105%; in assay [3], 105% (inactive); in assay [4] it was 63.2% (inactive); in assay [5], 81.8% (inactive); in assay [6] (setting [9]), 96.3%; in assay [6] (setting [10]) it was 81.8%. In addition, the Her2 level in assay [2] was 80.5% (inactive). In addition, in assay [6] (H69AR cells + 2 uM doxorubicin), the differential viability (reversal) was -14.6% (inactive). In addition, the inhibition in assay [7] was -0.26% (inactive); in assay [8], 11% (inactive).

`O=C(c1ccc(Br)o1)N(c1ccc(Br)cc1)C1C=CS(=O)(=O)C1` (stereo not given): the viability in assay [1] was 89%; in assay [3] it was 89% (inactive); in assay [4], 80% (inactive); in assay [5], 87% (inactive); in assay [6] (setting [9]) it was 81.7%; in assay [6] (setting [10]) it was 87%. Also, the Her2 level in assay [2] is 156% (inactive). Moreover, the differential viability (reversal) in assay [6] (H69AR cells + 2 uM doxorubicin) is 5.32% (inactive). Moreover, the inhibition in assay [7] was 5% (inactive); in assay [8] it was 21% (inactive).

As to `CCN(CC)c1ccc2cc(NC(=O)CCC(=O)O)c(=O)oc2c1`, the viability in assay [1] is 89%; in assay [3], 89% (inactive); in assay [4], 81.1% (inactive); in assay [5], 95.7% (inactive); in assay [6] (setting [9]) it was 108%; in assay [6] (setting [10]), 95.7%. Also, the Her2 level in assay [2] was 99% (inactive). The differential viability (reversal) in assay [6] (H69AR cells + 2 uM doxorubicin) was -12.2% (inactive). For the same molecule, the inhibition in assay [7] was -2.13% (inactive); in assay [8], -5.32% (inactive).

Take `CC(C)CCN1CC(C(=O)NCc2ccccc2)CC1=O` (stereo not given): the viability in assay [1] was 88.5%; in assay [3] it was 88.5% (inactive); in assay [4] it was 88% (inactive); in assay [5], 92.6% (inactive); in assay [6] (setting [9]), 91.2%; in assay [6] (setting [10]) it was 92.6%. The Her2 level in assay [2] is 87.5% (inactive). Further, the differential viability (reversal) in assay [6] (H69AR cells + 2 uM doxorubicin) is 1.32% (inactive). Further, the results for the inhibition in assay [7] and in assay [8] were 1.28% (inactive) and -0.83% (inactive), respectively.

On to `CCOC(=O)N1CCN(C(=O)c2csc3c2CCCCC3)CC1`, for which the viability in assay [1] is 93.5%; in assay [3], 93.5% (inactive); in assay [4] it was 94.9% (inactive); in assay [5], 90.8% (inactive); in assay [6] (setting [9]), 92.5%; in assay [6] (setting [10]) it was 90.8%. Moreover, the Her2 level in assay [2] was 112% (inactive). The differential viability (reversal) in assay [6] (H69AR cells + 2 uM doxorubicin) was -1.73% (inactive). Further, the inhibition in assay [7] is 0.51% (inactive); in assay [8] it was -13.7% (inactive).

As for `CCOC(=O)c1c(NC(=O)OC)sc(C(=O)N(C)C)c1C`, the viability in assay [1] is 109%; in assay [3], 109% (inactive); in assay [4], 112% (inactive); in assay [5], 108% (inactive); in assay [6] (setting [9]) it was 87.9%; in assay [6] (setting [10]), 108%. The Her2 level in assay [2] was 94.5% (inactive). The differential viability (reversal) in assay [6] (H69AR cells + 2 uM doxorubicin) was 20% (inactive). The figures for the inhibition in assay [7] and in assay [8] were -6.89% (inactive) and -4% (inactive), respectively.

Turning to `CC(=O)Nc1c(-c2ccc(F)cc2)nc2ccccn12`, the viability is 94.5% in assay [1]; 94.5% (inactive) in assay [3]; 114% (inactive) in assay [4]; 87.7% (inactive) in assay [5]; 107% in assay [6] (setting [9]); 87.7% in assay [6] (setting [10]). Further, the Her2 level in assay [2] was 107% (inactive). Further, the differential viability (reversal) in assay [6] (H69AR cells + 2 uM doxorubicin) is -19.5% (inactive). The inhibition in assay [7] was -4.67% (inactive); in assay [8], 1% (inactive).

`CC1CN(C(=O)CSc2nnc(-c3ccncc3)n2-c2ccccc2)CC(C)O1` (stereo not given): the viability was 101% in assay [1]; 101% (inactive) in assay [3]; 103% (inactive) in assay [4]; 97.6% (inactive) in assay [5]; 103% in assay [6] (setting [9]); 97.6% in assay [6] (setting [10]). In addition, in assay [2], the Her2 level was 112% (inactive). Further, the differential viability (reversal) in assay [6] (H69AR cells + 2 uM doxorubicin) is -5% (inactive). For the same molecule, the inhibition in assay [7] was -1.08% (inactive); in assay [8] it was 0.32% (inactive).
